# Hits are enriched below; roughly 4.9% of the tested compounds scored in any of these assays.
# NF-kB expr up: raises NF-kB expression in human neuronal cells. NF-kB reporter expression; stronger effect = higher value. 190,000 tested, 1.6% active. fold change at 12.5 µM; in the data active means fold change above about 3.3
# STAT1 blocker: STAT1 signaling inhibition; NIH 3T3 STAT1-luciferase reporter, IFN-gamma, luminescence; inhibition, % at 5.5 µM; 200,000 tested, 0.35% active;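 active means inhibition above a set limit, the mean inhibition across all tested compounds plus 3 SD, cut at about 34% in these data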;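 further: 0% = IFN-gamma with DMSO and 100% = IFN-gamma with 300 µM nifuroxazide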
# STAT3 act-1: activators of IL-6 induced STAT3 signaling. U3A cells, IL-6 STAT3-luciferase reporter, luminescence; 100% = signal with IL-6 EC80 alone. 190,000 tested, 0.91% active. activation (% of control), % at 5.6 µM;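 active means activation above the screen-wide mean of compound activation plus 3 SD, cut at about 130% in these data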;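 further: 0% = background luminescence of wells with medium and substrate only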
#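 Material: human STAT1-deficient U3A cells with stable STAT3-luciferase reporter / Probe or stimulus: IL-6 stimulus at 33 ng/mL final / Schedule: 1 h compound pre-exposure, 6 h IL-6 stimulation, 37 °C / Technique: luminescence / Read-out basis: percent of IL-6-only median luminescence / Control set: IL-6-only high control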
# STAT1 act-1: activators of IFN-gamma induced STAT1 signaling; NIH 3T3 STAT1-luciferase reporter, luminescence; 100% = IFN-gamma alone, no compound; activation (% of control), % at 5.5 µM; 200,000 tested, 2.6% active; AID 932;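 active means activation above the screen-wide mean activation plus 3 SD, cut at about 130% in these data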;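 further: raw ratio to IFN-gamma control signal so 100% means no change and 0% no light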
# APP 5'UTR act: activates APP 5'UTR luciferase reporter; AID 1276; SH-SY5Y APP 5'UTR luciferase reporter, luminescence; zero percent = DMSO vehicle wells; activation, % at 2 µM; 190,000 tested, 1% active;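 active means activation above a set limit, based on mean plus 3 SD of controls, cut at about 140% in these data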
# STAT3 inh: reduces IL-6 driven STAT3 reporter signal; U3A cells, IL-6 STAT3-luciferase reporter, luminescence; host cell line lacks STAT1; inhibition, % at 5.5 µM; 190,000 tested, 0.89% active;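 active means inhibition above the mean inhibition across all screened compounds plus 3 SD, cut at about 44% in these data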;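 further: 0% = DMSO only wells and 100% = 100 µM nifuroxazide control wells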
# STAT3 act-2: confirmation of STAT3 signaling activators | shares compounds with STAT3 act-1 | U3A STAT3-luciferase reporter, IL-6 potentiation, luminescence; U3A cells lack STAT1; 100 means same as IL-6 alone | potentiation (% of control), % at 5.7 µM | 1,200 tested, 64% active;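 active means percent activation of the STAT3 luciferase reporter above a set limit taken from the earlier primary screen, cut at about 130% in these data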;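 further: 0% = background signal of medium plus substrate and 100% = median of IL-6 with DMSO wells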
# NFkB act 2: activates NF-kappaB, counter-screen to STAT3 activators. shares compounds with STAT3 act-1. human cells, NF-kappaB reporter activation. activation (% of control), % at 5.7 µM. 1,200 tested, 11% active. AID 1309; in the data active means activation above about 120%;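 further: reporter induced by TNF-alpha stimulation; 100% = median of stimulated DMSO wells and 0% = no signal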
# STAT1 act-2: STAT1 activation in STAT3 activator counter-screen. shares compounds with STAT3 act-1. NIH 3T3 STAT1-luciferase reporter, IFN-gamma, luminescence. activation (% of control), % at 5.7 µM. 1,200 tested, 13% active;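 active means activation above the solvent-only control well mean plus 3 SD, set per screening run, cut at about 120% in these data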;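 further: 100% = IFN-gamma with DMSO median signal so 100% means no change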
# An asterisk follows results filed as active; / = no result given.
SMILES,NF-kB expr up,STAT1 blocker,STAT3 act-1,STAT1 act-1,APP 5'UTR act,STAT3 inh,STAT3 act-2,NFkB act 2,STAT1 act-2
CCOC(=O)c1cnn(-c2ncnc3sc(CC)cc23)c1N,1.4,-2,144*,102,2,-49,147*,111,111
CCCCc1cn([C@@H](CCCCNC(=O)OC(C)(C)C)C(=O)N2CCN(C(=O)OC(C)(C)C)CC2)nn1,0.79,7,/,95,2,/,/,/,/
O=C1C(C=NCc2ccco2)=C(O)c2ccccc21,1.9,-19,141*,119,98,-41,187*,135*,164*
COCCNC(=O)C(=O)NNC(=O)c1ccccc1OC,1.2,-1,142*,99,8,-46,137*,109,103
c1ccc(-c2nnc(CN3CCCc4ccccc43)o2)cc1,1.2,-1,145*,101,4,-49,124,105,102
COc1ccc(-c2csc(N)n2)cc1,1.7,-21,108,119,26,-5,/,/,/
CCN(CC)C(=S)Nc1cc(C(=O)OC)ccc1C(=O)OC,1.1,1,100,101,2,-2,/,/,/
Cc1[nH]c2ccccc2c1C1(O)C(=O)N(Cc2ccc3c(c2)OCO3)c2ccccc21 (stereo not drawn),3.3*,14,137*,87,15,-41,134*,105,105
CN1CCN(c2ccccc2NC(=O)c2ccc(Br)o2)CC1,0.99,-9,90,101,-14,14,/,/,/
Cc1cc(C)n(-c2nc3ccccc3c(=O)n2OCc2ccc(Cl)cc2)n1,0.8,12,145*,89,1,-45,128,102,95
Brc1ccc(/C=C/C=N/Nc2nc3ccccc3s2)cc1,1.3,-23,113,121,8,-7,/,/,/
Cn1nnc2c(NCc3ccco3)nccc21,1.3,6,95,95,-1,11,/,/,/
CC(C)C1N=C(c2ccc3c(c2)OCO3)CC(c2ccccc2O)N1 (stereo not drawn),2.5,12,138*,89,104,-37,126,108,90
CC1(C)CNC(=O)c2sc(NC(=O)c3ccccc3Cl)nc2C1,1.6,1,102,98,2,3,/,/,/
CCOc1ccc(Nc2nc(C)cc(C)c2C#N)cc1,1.3,2,140*,93,/,-45,126,102,104
CCOC(=O)c1c(/N=C/C2=C(O)CC(C)(C)CC2=O)sc(C)c1C,1.3,11,99,91,-19,4,/,/,/
Cc1cc2c(cc1C)CSC(c1ccc3ccccc3c1O)SC2,1.2,-2,152*,101,10,-61,128,96,97
COCCOC(=O)c1[nH]c2c(c1C)C(=O)CC(c1ccc(F)cc1)C2 (stereo not drawn),1.8,12,85,89,16,23,/,/,/
CC(=O)Nc1cc(C)nn1-c1nc2ccccc2s1,0.4,-16,148*,116,73,-44,181*,122*,144*
CC1=NN(c2nc(-c3ccc(C)cc3)cs2)C(=O)C1N=Nc1ccc2ccccc2c1 (stereo not drawn),1.1,1,150*,99,-3,-54,142*,102,97
CCOc1ccc(NC2OC(CO)C(O)C(O)C2O)c([N+](=O)[O-])c1 (stereo not drawn),1,-1,100,99,-8,4,/,/,/
Cc1nnc2c(NC3CCCC3)nc3ccccc3n12,0.99,17,82,84,15,28,/,/,/
CC(=O)N(Cc1ccccc1C)c1cccc(C)c1C,1.2,11,96,88,-7,9,/,/,/
Cc1cccc(C)c1Nc1nnc(SC/C(O)=C(\C#N)c2nc3ccccc3[nH]2)s1,0.64,10,143*,91,-9,-55,152*,103,89
O=C(O)/C=C/C(=O)NNC(=O)c1cccc(Br)c1,1.1,-14,101,112,-1,-1,/,/,/
SMILES,NF-kB expr up,STAT1 blocker,STAT3 act-1,STAT1 act-1,APP 5'UTR act,STAT3 inh,STAT3 act-2,NFkB act 2,STAT1 act-2
CCOC(=O)C1=c2/c(=C/c3ccncc3)c(N)c(C(=O)OC)n2C(=O)C(c2ccncc2)S1 (stereo not drawn),0.52,-12,97,110,14,10,/,/,/
N#C/C(=C(/O)CSc1ncn[nH]1)c1nc2ccccc2[nH]1,0.76,8,143*,93,-11,-47,152*,107,100
Cc1c(/C=C/C(=O)c2ccc(O)cc2)cnn1C,2.5,-9,111,108,79,-15,/,/,/
CCC(CC)NC(=O)Cc1ccc(F)cc1,1,-1,107,99,12,-1,/,/,/
COc1ccc2nc(-n3c(O)c(C4=c5ccccc5=NC4=O)[nH]c3=S)sc2c1,1,-2,93,102,0,5,/,/,/
COc1ccccc1C(=O)NNC(=O)C(=O)NC(C)(C)C,1.1,-2,143*,100,-14,-48,144*,96,97
C=CCOc1ccc(CNc2ccc3[nH]c(=O)[nH]c3c2)cc1OC,1,-2,103,102,17,0,/,/,/
O=C(CCCC(=O)N/N=C\c1ccccn1)N/N=C\c1ccccn1,1.2,-5,102,105,-9,-4,/,/,/
Fc1ccc(-c2nnsc2Sc2ccccn2)cc1,1.1,-32,96,126,18,6,/,/,/
COc1cc(OC)cc(C(=O)Oc2ccc(/C=N/Nc3nc4ccccc4s3)cc2OC)c1,1.7,-23,148*,121,115,-51,151*,97,155*
CCN1CCN(c2ccc(N=Cc3ccccc3O)cc2)CC1,2,-6,98,104,2,4,/,/,/
CCOc1cc(CNc2ccc3cn[nH]c3c2)ccc1OC,0.5,6,175*,95,-7,-79,161*,99,100
Brc1ccc2ncnc(Nc3cccc4ccccc34)c2c1,0.48,28,147*,75,14,-42,163*,97,88
O=C(Nc1nc(-c2ccc3ccccc3c2)cs1)C1CCN(S(=O)(=O)c2cccs2)CC1,0.82,17,93,83,10,10,/,/,/
Cn1nnnc1SCc1nc2ccccc2s1,1.7,-12,139*,111,36,-43,139*,115,124*

# Source: PubChem
